{"source": "ChEMBL document CHEMBL1773023", "about": "“Potent and selective phosphopeptide mimetic prodrugs targeted to the Src homology 2 (SH2) domain of signal transducer and activator of transcription 3” (J Med Chem, 2011)", "key": {"[1]": {"molecular_target": "T1, Signal transducer and activator of transcription 3 (Homo sapiens, UniProt P40763)", "T1 sequence (P40763 whole entry, the tested form may be a part)": "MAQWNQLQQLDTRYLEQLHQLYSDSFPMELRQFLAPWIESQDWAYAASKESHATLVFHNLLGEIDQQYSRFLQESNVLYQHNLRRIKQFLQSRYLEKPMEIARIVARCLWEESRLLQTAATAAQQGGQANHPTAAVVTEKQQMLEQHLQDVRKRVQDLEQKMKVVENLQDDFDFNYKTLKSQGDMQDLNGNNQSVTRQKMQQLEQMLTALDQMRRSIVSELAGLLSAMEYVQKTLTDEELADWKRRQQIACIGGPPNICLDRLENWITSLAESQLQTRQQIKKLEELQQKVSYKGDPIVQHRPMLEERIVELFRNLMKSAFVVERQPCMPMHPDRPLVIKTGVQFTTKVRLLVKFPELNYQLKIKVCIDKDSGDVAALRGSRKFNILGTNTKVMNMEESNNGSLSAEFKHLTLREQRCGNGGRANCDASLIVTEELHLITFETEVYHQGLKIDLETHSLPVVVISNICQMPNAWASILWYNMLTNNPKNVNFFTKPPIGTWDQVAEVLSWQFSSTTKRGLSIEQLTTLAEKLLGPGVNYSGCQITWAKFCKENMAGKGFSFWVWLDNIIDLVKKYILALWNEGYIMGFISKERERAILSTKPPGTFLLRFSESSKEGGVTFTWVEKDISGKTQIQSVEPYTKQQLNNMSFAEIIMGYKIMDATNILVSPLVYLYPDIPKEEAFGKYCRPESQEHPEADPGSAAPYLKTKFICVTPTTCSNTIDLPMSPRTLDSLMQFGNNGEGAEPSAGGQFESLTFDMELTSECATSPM", "assay": "Inhibition of SH2 domain of Stat3 constitutive phosphorylation at Tyr705 in human MDA-MB-468 cells at 5 uM after 30 mins by Western blotting", "type": "cell-based", "outline": "(§1)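 MDA-MB-468 cells given a single 5 μM prodrug dose and harvested at set times; pTyr705 and total Stat3 by Western blot of 12 μg lysate protein on 8% SDS-PAGE.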"}, "[2]": {"molecular_target": "T1, Signal transducer and activator of transcription 3", "assay": "Inhibition of SH2 domain of Stat3 constitutive phosphorylation at Tyr705 in human MDA-MB-468 cells at 0.5 uM after 2 hrs by Western blotting", "type": "cell-based", "outline": "(§2)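 MDA-MB-468 cells (4×10^5/well, DMEM 10% FCS, overnight) given prodrug from freshly made 10 mM DMSO stock for 2 h. Lysates in Hepes pH 7.4 Triton buffer with phosphatase/protease inhibitors; 12 μg protein on 8% SDS-PAGE, PVDF, probed for pStat3 Y705 by ECL, then stripped and reprobed for total Stat3.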"}, "[3]": {"molecular_target": "T1, Signal transducer and activator of transcription 3", "assay": "Inhibition of SH2 domain of Stat3 constitutive phosphorylation at Tyr705 in human MDA-MB-468 cells at 5 uM after 4 hrs by Western blotting", "type": "cell-based", "outline": "as §1"}, "[4]": {"molecular_target": "T1, Signal transducer and activator of transcription 3", "assay": "Inhibition of SH2 domain of Stat3 constitutive phosphorylation at Tyr705 in human MDA-MB-468 cells at 5 uM after 8 hrs by Western blotting", "type": "cell-based", "outline": "as §1"}, "[5]": {"molecular_target": "T1, Signal transducer and activator of transcription 3", "assay": "Inhibition of SH2 domain of Stat3 constitutive phosphorylation at Tyr705 in human MDA-MB-468 cells at 5 uM after 16 hrs by Western blotting", "type": "cell-based", "outline": "as §1"}, "[6]": {"molecular_target": "T1, Signal transducer and activator of transcription 3", "assay": "Inhibition of EGF-induced SH2 domain of Stat3 phosphorylation at Tyr705 in human MDA-MB-468 cells at 5 uM treated 1.5 hrs before EGF challenge measured after 30 mins by Western blotting", "type": "cell-based", "outline": "(§3)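 MDA-MB-468 cells pretreated 1.5 h with prodrug (5 μM), then EGF 100 ng/mL for 30 min; lysates split onto three PVDF blots probed for phospho/total Stat3, pSer473/total Akt, and phospho/total Stat5.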"}, "[7]": {"molecular_target": "T2, Signal transducer and activator of transcription 5A (Homo sapiens) (UniProt P42229)", "T2 sequence (whole entry)": "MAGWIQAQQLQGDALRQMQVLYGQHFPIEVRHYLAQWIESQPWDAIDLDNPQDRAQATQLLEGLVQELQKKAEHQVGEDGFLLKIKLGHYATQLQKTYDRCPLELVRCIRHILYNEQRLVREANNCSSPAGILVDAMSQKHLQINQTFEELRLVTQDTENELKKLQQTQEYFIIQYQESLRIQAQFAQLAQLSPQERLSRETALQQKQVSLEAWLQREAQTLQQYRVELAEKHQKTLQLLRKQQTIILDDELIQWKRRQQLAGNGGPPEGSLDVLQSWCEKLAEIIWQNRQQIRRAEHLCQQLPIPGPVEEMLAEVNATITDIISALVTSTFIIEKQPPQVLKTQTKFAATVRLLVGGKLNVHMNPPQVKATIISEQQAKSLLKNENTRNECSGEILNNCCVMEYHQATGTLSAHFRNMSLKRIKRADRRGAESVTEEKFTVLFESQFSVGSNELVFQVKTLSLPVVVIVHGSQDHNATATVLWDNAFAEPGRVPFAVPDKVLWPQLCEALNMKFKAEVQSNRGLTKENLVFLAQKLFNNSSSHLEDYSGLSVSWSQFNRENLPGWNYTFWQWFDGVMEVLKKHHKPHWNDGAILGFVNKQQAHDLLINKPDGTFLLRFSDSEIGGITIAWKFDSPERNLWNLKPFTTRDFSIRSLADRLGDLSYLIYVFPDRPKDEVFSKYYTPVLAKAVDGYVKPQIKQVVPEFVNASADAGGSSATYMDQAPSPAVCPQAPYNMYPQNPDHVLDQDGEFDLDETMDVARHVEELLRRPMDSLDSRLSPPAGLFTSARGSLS", "assay": "Inhibition of EGF-induced SH2 domain of Stat5 phosphorylation at Tyr694 in human MDA-MB-468 cells at 5 uM treated 1.5 hrs before EGF challenge measured after 30 mins by Western blotting", "type": "cell-based", "outline": "as §3"}, "[8]": {"molecular_target": "RAC-alpha serine/threonine-protein kinase (Homo sapiens) (UniProt P31749)", "sequence (P31749 whole entry)": "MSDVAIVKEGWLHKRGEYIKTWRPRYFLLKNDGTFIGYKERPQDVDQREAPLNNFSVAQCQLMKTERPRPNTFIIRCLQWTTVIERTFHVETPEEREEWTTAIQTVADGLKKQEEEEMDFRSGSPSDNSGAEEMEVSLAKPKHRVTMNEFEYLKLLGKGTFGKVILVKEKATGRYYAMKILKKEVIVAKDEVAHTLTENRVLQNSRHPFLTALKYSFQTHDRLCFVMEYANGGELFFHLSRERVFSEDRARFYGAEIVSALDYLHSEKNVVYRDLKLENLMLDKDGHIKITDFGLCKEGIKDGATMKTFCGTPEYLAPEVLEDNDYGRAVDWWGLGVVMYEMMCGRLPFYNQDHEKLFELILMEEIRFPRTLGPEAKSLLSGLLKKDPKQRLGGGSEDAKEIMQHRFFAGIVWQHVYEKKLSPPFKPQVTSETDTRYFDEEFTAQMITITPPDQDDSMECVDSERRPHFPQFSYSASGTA", "assay": "Inhibition of EGF-induced Akt phosphorylation at Ser473 in human MDA-MB-468 cells at 5 uM treated 1.5 hrs before EGF challenge measured after 30 mins by Western blotting", "type": "cell-based", "outline": "as §3"}, "[9]": {"molecular_target": "T3, Signal transducer and activator of transcription 1-alpha/beta (Homo sapiens) (UniProt P42224)", "T3 sequence (whole entry)": "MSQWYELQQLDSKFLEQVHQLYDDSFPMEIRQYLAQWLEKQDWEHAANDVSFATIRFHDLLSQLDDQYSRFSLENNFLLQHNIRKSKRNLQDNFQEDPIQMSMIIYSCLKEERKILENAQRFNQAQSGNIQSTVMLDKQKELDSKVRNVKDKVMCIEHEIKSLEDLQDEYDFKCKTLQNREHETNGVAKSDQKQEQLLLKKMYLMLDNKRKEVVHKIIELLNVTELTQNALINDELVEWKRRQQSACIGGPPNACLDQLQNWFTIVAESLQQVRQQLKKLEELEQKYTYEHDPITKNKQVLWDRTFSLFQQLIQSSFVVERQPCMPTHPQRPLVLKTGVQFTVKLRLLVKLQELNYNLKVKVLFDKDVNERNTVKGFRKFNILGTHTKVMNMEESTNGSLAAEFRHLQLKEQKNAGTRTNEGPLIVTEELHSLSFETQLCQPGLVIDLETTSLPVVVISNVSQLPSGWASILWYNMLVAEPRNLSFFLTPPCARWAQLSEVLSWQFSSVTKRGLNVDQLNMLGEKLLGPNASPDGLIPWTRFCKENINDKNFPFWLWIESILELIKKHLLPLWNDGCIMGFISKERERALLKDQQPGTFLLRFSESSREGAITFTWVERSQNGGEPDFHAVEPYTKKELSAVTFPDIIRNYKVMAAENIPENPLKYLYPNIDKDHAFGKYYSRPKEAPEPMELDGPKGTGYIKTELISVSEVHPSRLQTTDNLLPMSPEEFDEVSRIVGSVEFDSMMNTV", "assay": "Inhibition of IFN-gamma-induced Stat1 phosphorylation at Tyr701 in human MDA-MB-468 cells treated 1.5 hrs before IFN-gamma challenge measured after 30 mins by Western blotting", "type": "cell-based", "outline": "(§4)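 MDA-MB-468 cells exposed to rising prodrug concentrations for 1.5 h, then interferon γ 25 ng/mL for 30 min; Western blot for pTyr701 and total Stat1.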"}, "[10]": {"molecular_target": "T3, Signal transducer and activator of transcription 1-alpha/beta (Homo sapiens)", "assay": "Inhibition of IFN-gamma-induced Stat1 phosphorylation at Tyr701 in human MDA-MB-468 cells at 5 uM treated 1.5 hrs before IFN-gamma challenge measured after 30 mins by Western blotting", "type": "cell-based", "outline": "as §4"}, "[11]": {"tested_on": "MDA-MB-468", "assay": "Selectivity ratio of inhibition of IFNgamma-induced Stat1 phosphorylation at Tyr701 to inhibition of EGF-induced SH2 domain of Stat3 phosphorylation at Tyr705 in human MDA-MB-468 cells", "type": "cell-based"}, "[12]": {"tested_on": "MDA-MB-468", "assay": "Cytotoxicity against human MDA-MB-468 cells after 72 hrs by MTT assay", "type": "functional, cell-based", "details": "MDA-MB-468, 72 h", "outline": "(§5)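 MDA-MB-468 cells in DMEM/10% FBS, 1500 cells/well in triplicate; medium changed next day. Prodrug stock 10 mM in ethanol, diluted into wells (ethanol <1% final); single dose or daily re-addition at 24 and 48 h in same medium. MTT read-out at 72 h; assays run three times.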"}, "[13]": {"molecular_target": "Focal adhesion kinase 1 (Homo sapiens) (UniProt Q05397)", "sequence (Q05397 2-1052 limits assumed)": "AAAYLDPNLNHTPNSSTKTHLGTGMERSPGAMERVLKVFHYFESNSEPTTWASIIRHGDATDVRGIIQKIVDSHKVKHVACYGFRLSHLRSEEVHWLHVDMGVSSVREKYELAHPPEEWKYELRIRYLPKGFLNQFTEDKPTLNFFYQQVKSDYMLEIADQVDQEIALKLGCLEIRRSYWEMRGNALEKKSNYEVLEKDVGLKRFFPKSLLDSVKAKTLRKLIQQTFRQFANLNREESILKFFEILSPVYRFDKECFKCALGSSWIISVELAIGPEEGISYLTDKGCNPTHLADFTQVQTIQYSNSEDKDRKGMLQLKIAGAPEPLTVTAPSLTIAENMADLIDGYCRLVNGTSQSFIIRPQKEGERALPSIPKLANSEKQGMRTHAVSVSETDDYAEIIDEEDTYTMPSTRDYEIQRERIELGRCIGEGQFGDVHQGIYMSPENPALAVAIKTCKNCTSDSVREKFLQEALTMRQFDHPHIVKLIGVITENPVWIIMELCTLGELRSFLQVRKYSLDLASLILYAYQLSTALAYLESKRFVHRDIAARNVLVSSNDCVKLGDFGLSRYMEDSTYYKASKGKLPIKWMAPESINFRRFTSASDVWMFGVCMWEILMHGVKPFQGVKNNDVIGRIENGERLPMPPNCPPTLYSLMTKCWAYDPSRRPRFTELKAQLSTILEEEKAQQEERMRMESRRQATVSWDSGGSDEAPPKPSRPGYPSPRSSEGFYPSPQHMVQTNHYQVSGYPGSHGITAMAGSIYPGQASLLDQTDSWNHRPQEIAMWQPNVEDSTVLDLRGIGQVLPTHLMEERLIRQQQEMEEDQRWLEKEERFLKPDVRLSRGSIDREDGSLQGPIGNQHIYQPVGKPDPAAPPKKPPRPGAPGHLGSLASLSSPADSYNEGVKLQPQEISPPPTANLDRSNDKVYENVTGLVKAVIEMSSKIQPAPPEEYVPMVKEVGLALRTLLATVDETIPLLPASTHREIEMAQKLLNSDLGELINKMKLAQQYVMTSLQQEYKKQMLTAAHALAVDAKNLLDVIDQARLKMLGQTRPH", "assay": "Inhibition of constitutive FAK phosphorylation at Tyr861 in human MDA-MB-468 cells at 5 uM measured after 2 hrs by Western blotting"}, "[14]": {"molecular_target": "T1, Signal transducer and activator of transcription 3", "assay": "Inhibition of SH2 domain of Stat3 constitutive phosphorylation at Tyr705 in human MDA-MB-468 cells at 25 uM after 2 hrs by Western blotting", "type": "cell-based", "outline": "as §2"}, "[15]": {"tested_on": "MDA-MB-468", "assay": "Cytotoxicity against human MDA-MB-468 cells assessed as cell growth inhibition at 10 to 15 uM after 72 hrs by MTT assay", "type": "functional, cell-based", "outline": "as §5"}, "[16]": {"tested_on": "MDA-MB-468", "assay": "Cytotoxicity against human MDA-MB-468 cells up to 50 uM after 72 hrs by SRB assay", "type": "functional, cell-based"}, "[17]": {"tested_on": "MCF7", "assay": "Cytotoxicity against human MCF7 cells up to 50 uM after 72 hrs by SRB assay", "type": "functional, cell-based", "outline": "(§6)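 Cancer cell lines (MCF-7, SKOV3-ip, HCC-827) dosed daily with prodrug for three days; viability by SRB assay.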"}, "[18]": {"tested_on": "SKOV3ip", "assay": "Cytotoxicity against human SKOV3ip cells up to 50 uM after 72 hrs by SRB assay", "type": "functional, cell-based", "outline": "as §6"}, "[19]": {"tested_on": "HCC827", "assay": "Cytotoxicity against human HCC827 cells up to 50 uM after 72 hrs by SRB assay", "type": "functional, cell-based", "outline": "as §6"}, "[20]": {"molecular_target": "T1, Signal transducer and activator of transcription 3", "assay": "Inhibition of SH2 domain of Stat3 constitutive phosphorylation at Tyr705 in human MDA-MB-468 cells at 5 uM after 2 hrs by Western blotting", "type": "cell-based", "outline": "as §2"}}, "note": "The source made the active and inactive calls. The calls are words filed in the database; no cut-off is given here."}
{"smiles": "CCCC[C@H](NC(=O)/C=C(\\C)c1ccc(C(F)(F)P(=O)(OCOC(=O)C(C)(C)C)OCOC(=O)C(C)(C)C)cc1)C(=O)N1C[C@H]2C[C@H]2[C@H]1C(=O)N[C@H](C)CCC(N)=O", "values": [{"measurement": "inhibition", "setting": "[1]", "result": "Active"}, {"measurement": "inhibition", "setting": "[2]", "result": "Active"}, {"measurement": "inhibition", "setting": "[3]", "result": "Active"}, {"measurement": "inhibition", "setting": "[4]", "result": "Active"}, {"measurement": "inhibition", "setting": "[5]", "result": "inactive"}, {"measurement": "inhibition", "setting": "[6]", "result": "Active"}, {"measurement": "inhibition", "setting": "[7]", "result": "inactive"}, {"measurement": "inhibition", "setting": "[8]", "result": "inactive"}, {"measurement": "inhibition", "setting": "[9]", "result": "Dose-dependent effect"}, {"measurement": "inhibition", "setting": "[10]", "result": "Active"}, {"measurement": "Ratio", "setting": "[11]", "result": 10}, {"measurement": "IC50", "setting": "[12]", "result": 30, "unit": "µM"}, {"measurement": "inhibition", "setting": "[13]", "result": "inactive"}]}
{"smiles": "CCCC[C@H](NC(=O)/C=C(\\C)c1ccc(C(F)(F)P(=O)(OCOC(=O)C(C)(C)C)OCOC(=O)C(C)(C)C)cc1)C(=O)N1C[C@@H]2C[C@@H]2[C@@H]1C(=O)N[C@@H](CCC(N)=O)C(C)OCc1ccccc1", "note": "(stereo partly specified)", "values": [{"measurement": "inhibition", "setting": "[14]", "result": "inactive"}, {"measurement": "growth inhibition (GI)", "setting": "[15]", "result": "Active"}]}
{"smiles": "CCOP(=O)(OCC)C(F)(F)c1ccc(/C(C)=C/C(=O)N[C@H]2CCc3cccc4c3N(C2=O)[C@H](C(=O)N[C@H](C)CCC(N)=O)C4)cc1", "values": [{"measurement": "inhibition", "setting": "[14]", "result": "inactive"}, {"measurement": "growth inhibition (GI)", "setting": "[16]", "result": "inactive"}, {"measurement": "growth inhibition (GI)", "setting": "[17]", "result": "inactive"}, {"measurement": "growth inhibition (GI)", "setting": "[18]", "result": "inactive"}, {"measurement": "growth inhibition (GI)", "setting": "[19]", "result": "inactive"}]}
{"smiles": "CCCC[C@H](NC(=O)/C=C(\\C)c1ccc(C(F)(F)P(=O)(OCOC(=O)C(C)(C)C)OCOC(=O)C(C)(C)C)cc1)C(=O)N1CC2CC2C1C(=O)NCCNC(N)=O", "note": "(mixture of isomers)", "values": [{"measurement": "inhibition", "setting": "[20]", "result": "Active"}]}
